Test system: RAW264.7
Assay: Antiresorptive activity in mouse RAW264.7 cells assessed as inhibition of RANKL-induced osteoclastogenesis after 4 days by TRAP assay
Format: functional, cell-based
Details: for IC50: RAW264.7, 96 h
Procedure, shortened: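 RAW264.7 cells, maintained in DMEM with 10% FBS and penicillin/streptomycin at 37 °C under 5% CO₂, were seeded at 1 × 10³ cells/well in α-MEM. On day 4, cells were fixed in 10% formalin (10 min) and 95% ethanol (1 min), then dried. TRAP activity was measured with 5 mM p-nitrophenylphosphate in 50 mM citrate buffer (pH 4.6, 10 mM tartrate) for 30 min, stopped with 0.1 N NaOH, and read at 410 nm.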

Compound	IC50	inhibition
COc1cc(/C=C/C(=O)c2cccc(-n3cc(-c4ccc(C)cc4)nn3)c2)ccc1O	15.4 µM	
COc1ccc(/C=C/C(=O)c2cccc(-n3cc(-c4ccccc4C(F)(F)F)nn3)c2)cc1O	9.12 µM	
COc1ccc(/C=C/C(=O)c2cccc(-n3cc(-c4cc(F)cc(F)c4)nn3)c2)cc1O	7.14 µM	
COc1ccc(-c2cn(-c3cccc(C(=O)/C=C/c4ccc(O)c(OC)c4)c3)nn2)cc1	7.9 µM	
COc1cc(/C=C/C(=O)c2cccc(-n3cc(-c4cccc(Cl)c4)nn3)c2)ccc1O	14.3 µM	
COc1cc(/C=C/C(=O)c2cccc(-n3cc(-c4cc(F)cc(F)c4)nn3)c2)ccc1O	22.8 µM	
CCCCCc1ccc(-c2cn(-c3cccc(C(=O)/C=C/c4ccc(OC)c(O)c4)c3)nn2)cc1	> 30 µM	
COc1ccc(-c2cn(-c3cccc(C(=O)/C=C/c4ccc(OC)c(O)c4)c3)nn2)cc1	6.29 µM	
COc1ccc(/C=C/C(=O)c2cccc(-n3cc(C(C)(C)O)nn3)c2)cc1O	17.1 µM	
C=C(C)c1cn(-c2cccc(C(=O)/C=C/c3ccc(O)c(OC)c3)c2)nn1	9.79 µM	
COc1cc(/C=C/C(=O)c2cccc(N=[N+]=[N-])c2)ccc1O	7.11 µM	
COc1cc(/C=C/C(=O)c2cccc(-n3cc(-c4ccccc4C(F)(F)F)nn3)c2)ccc1O	5.07 µM	Dose-dependent effect
COc1cc(/C=C/C(=O)c2cccc(-n3cc(-c4ccc(Br)cc4)nn3)c2)ccc1O	19.1 µM	
COc1ccc(/C=C/C(=O)c2cccc(-n3cc(-c4ccccc4)nn3)c2)cc1O	1.51 µM	Dose-dependent effect
COc1cc(/C=C/C(=O)c2cccc(-n3cc(-c4ccc(F)cc4)nn3)c2)ccc1O	6.45 µM	
COc1ccc(/C=C/C(=O)c2cccc(-n3cc(-c4cccc(Cl)c4)nn3)c2)cc1O	6.61 µM	
C=C(C)c1cn(-c2cccc(C(=O)/C=C/c3ccc(OC)c(O)c3)c2)nn1	7.76 µM	
COc1ccc(/C=C/C(=O)c2cccc(-n3cc(-c4ccc(F)cc4)nn3)c2)cc1O	2.5 µM	
COc1cc(/C=C/C(=O)c2cccc(-n3cc(-c4ccccc4)nn3)c2)ccc1O	16.8 µM	
CCCCCc1ccc(-c2cn(-c3cccc(C(=O)/C=C/c4ccc(O)c(OC)c4)c3)nn2)cc1	5.78 µM	
COc1ccc(/C=C/C(=O)c2cccc(N=[N+]=[N-])c2)cc1O	1.96 µM	Dose-dependent effect
COc1ccc(/C=C/C(=O)c2cccc(-n3cc(-c4ccc(Br)cc4)nn3)c2)cc1O	6.57 µM	
COc1ccc(/C=C/C(=O)c2cccc(-n3cc(-c4ccc(C)cc4)nn3)c2)cc1O	1.7 µM	Dose-dependent effect
COc1cc(/C=C/C(=O)c2cccc(-n3cc(C(C)(C)O)nn3)c2)ccc1O	19.8 µM	

Source: ChEMBL document CHEMBL1777669, “Synthesis of substituted triazolyl curcumin mimics that inhibit RANKL-induced osteoclastogenesis” (Bioorg Med Chem Lett, 2011)
